Activity calls are given as the source filed them. No cut-off for these calls is given here.
Key:
[1] = Antioxidant activity assessed as superoxide radical scavenging activity measured every 30 secs for 6 mins in presence of superoxide generator pyrogallol; assay type: functional
How it was run: (§1)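 In vitro radical scavenging was reported as IC50 (mM) alongside a positive control. Data are mean ± s, n = 6, with experiments run in triplicate.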

[2] = Antioxidant activity assessed as DPPH radical scavenging activity incubated for 30 mins in dark; assay type: functional; how it was run: as §1
[3] = Antioxidant activity assessed as hydroxyl radical scavenging activity measured 10 mins after H2O2 addition by pyronin B dye based assay; assay type: functional; how it was run: as §1
[4] = Antioxidant activity assessed as ABTS radical scavenging activity after 6 mins by spectrophotometric analysis; assay type: functional; how it was run: as §1
[5] = Solubility of the compound in water; assay type: physicochemical; settings: buffer
Mus musculus [6] = test: Antiinflammatory activity in Kunming mouse CFA-induced arthritis model assessed as COX-2 level in serum at 100 mg/kg/day, po for 1 week administered on day 8 post CFA induction by ELISA (reference value: 85.3 +/- 0.1 ng/L); assay type: functional
Mus musculus [7] = test: Antiinflammatory activity in Kunming mouse CFA-induced arthritis model assessed as inhibition of paw swelling at 100 mg/kg/day, po for 1 week administered on day 8 post CFA induction measured every 2 days during compound dosing; assay type: functional
How it was run: (§2)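 Dosing began seven days after the model was established, at 100 mg·kg⁻¹·d⁻¹ (high) or 25 mg·kg⁻¹·d⁻¹ (low). Inhibition of paw swelling was expressed in %, with celecoxib as reference group.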

Mus musculus [8] = test: Antiinflammatory activity in Kunming mouse CFA-induced arthritis model assessed as COX-2 level in serum at 25 mg/kg/day, po for 1 week administered on day 8 post CFA induction by ELISA (reference value: 85.3 +/- 0.1 ng/L); assay type: functional
Mus musculus [9] = test: Antiinflammatory activity in Kunming mouse CFA-induced arthritis model assessed as PGE2 level in serum at 100 mg/kg/day, po for 1 week administered on day 8 post CFA induction by ELISA (reference value: 207 +/- 2.1 ng/L); assay type: functional
Mus musculus [10] = test: Antiinflammatory activity in Kunming mouse CFA-induced arthritis model assessed as PGE2 level in serum at 25 mg/kg/day, po for 1 week administered on day 8 post CFA induction by ELISA (reference value: 207 +/- 2.1 ng/L); assay type: functional
Mus musculus [11] = test: Antioxidant activity in Kunming mouse CFA-induced arthritis model assessed as malondialdehyde level in serum at 100 mg/kg/day, po for 1 week administered on day 8 post CFA induction by ELISA (reference value: 15.5 +/- 1.1 nmol/ml); assay type: functional
Mus musculus [12] = test: Antioxidant activity in Kunming mouse CFA-induced arthritis model assessed as malondialdehyde level in serum at 25 mg/kg/day, po for 1 week administered on day 8 post CFA induction by ELISA (reference value: 15.5 +/- 1.1 nmol/ml); assay type: functional
Mus musculus [13] = test: Antioxidant activity in Kunming mouse CFA-induced arthritis model assessed as total antioxidant capacity in serum at 100 mg/kg/day, po for 1 week administered on day 8 post CFA induction by ELISA (reference value: 2.9 +/- 0.5 U/ml); assay type: functional
Mus musculus [14] = test: Antioxidant activity in Kunming mouse CFA-induced arthritis model assessed as total antioxidant capacity in serum at 25 mg/kg/day, po for 1 week administered on day 8 post CFA induction by ELISA (reference value: 2.9 +/- 0.5 U/ml); assay type: functional
Mus musculus [15] = test: Antioxidant activity in Kunming mouse CFA-induced arthritis model assessed as superoxide dismutase activity in serum at 100 mg/kg/day, po for 1 week administered on day 8 post CFA induction by ELISA (reference value: 66.7 +/- 0.9 U/ml); assay type: functional
Mus musculus [16] = test: Antioxidant activity in Kunming mouse CFA-induced arthritis model assessed as superoxide dismutase activity in serum at 25 mg/kg/day, po for 1 week administered on day 8 post CFA induction by ELISA (reference value: 66.7 +/- 0.9 U/ml); assay type: functional
Mus musculus [17] = test: Antiinflammatory activity in Kunming mouse CFA-induced arthritis model assessed as inhibition of paw swelling at 25 mg/kg/day, po for 1 week administered on day 8 post CFA induction measured every 2 days during compound dosing; assay type: functional, organism-based; how it was run: as §2
Mus musculus [18] = test: Antiinflammatory activity in Kunming mouse CFA-induced arthritis model assessed as COX-2 level in serum at 30 mg/kg/day, po for 1 week administered on day 8 post CFA induction by ELISA (reference value: 85.3 +/- 0.1 ng/L); assay type: functional
Mus musculus [19] = test: Antiinflammatory activity in Kunming mouse CFA-induced arthritis model assessed as PGE2 level in serum at 30 mg/kg/day, po for 1 week administered on day 8 post CFA induction by ELISA (reference value: 207 +/- 2.1 ng/L); assay type: functional
Mus musculus [20] = test: Antioxidant activity in Kunming mouse CFA-induced arthritis model assessed as malondialdehyde level in serum at 30 mg/kg/day, po for 1 week administered on day 8 post CFA induction by ELISA (reference value: 15.5 +/- 1.1 nmol/ml); assay type: functional
Mus musculus [21] = test: Antioxidant activity in Kunming mouse CFA-induced arthritis model assessed as total antioxidant capacity in serum at 30 mg/kg/day, po for 1 week administered on day 8 post CFA induction by ELISA (reference value: 2.9 +/- 0.5 U/ml); assay type: functional
Mus musculus [22] = test: Antioxidant activity in Kunming mouse CFA-induced arthritis model assessed as superoxide dismutase activity in serum at 30 mg/kg/day, po for 1 week administered on day 8 post CFA induction by ELISA (reference value: 66.7 +/- 0.9 U/ml); assay type: functional
Mus musculus [23] = test: Antiinflammatory activity in Kunming mouse CFA-induced arthritis model assessed as inhibition of paw swelling at 30 mg/kg/day, po for 1 week administered on day 8 post CFA induction measured every 2 days during compound dosing; assay type: functional, organism-based
Mus musculus [24] = test: Antiinflammatory activity in Kunming mouse CFA-induced arthritis model assessed as inhibition of paw swelling at 100 mg/kg/day, po for 1 week administered on day 8 post CFA induction measured after day 3 during compound dosing; assay type: functional, organism-based; how it was run: as §2

CCCCCCCCCCOc1cc(OC)ccc1C(C)=O
IC50 [1]: 26.6 mM
IC50 [2]: 40.1 mM
IC50 [3]: 57.4 mM
IC50 [4]: 41.7 mM

CCOc1cc(OC)ccc1C(C)=O
IC50 [1]: 6.6 mM
IC50 [2]: 39.6 mM
IC50 [3]: 35.3 mM
IC50 [4]: 37.7 mM
solubility [5]: Soluble

CCCCCCOc1cc(OC)c(Br)cc1C(C)=O
IC50 [1]: 34 mM
IC50 [2]: 42.4 mM
IC50 [3]: 53.1 mM
IC50 [4]: 35.7 mM

CCCCOc1cc(OC)c(Br)cc1C(C)=O
IC50 [1]: 38.2 mM
IC50 [2]: 42.3 mM
IC50 [3]: 56.9 mM
IC50 [4]: 34.1 mM

Cc1c(C)c2c(c(C)c1O)CCC(C)(C(=O)O)O2 (centres undefined) [TROLOX]
IC50 [1]: 0.6 mM
IC50 [2]: 0.2 mM
IC50 [3]: 0.2 mM
IC50 [4]: 0.3 mM

CCCCCCCCCCOc1cc(OC)c(Br)cc1C(C)=O
IC50 [1]: 15 mM
IC50 [2]: 35.1 mM
IC50 [3]: 29.7 mM
IC50 [4]: 34.7 mM

COc1cc(O)c(C(C)=O)cc1Br
Activity (Mus musculus [6]): 57.6 ng/L
IC50 [1]: 15.6 mM
IC50 [2]: 41.8 mM
IC50 [3]: 3 mM
IC50 [4]: 31.4 mM
inhibition (Mus musculus [7]): Active
Activity (Mus musculus [8]): 65.4 ng/L
Activity (Mus musculus [9]): 142.3 ng/L
Activity (Mus musculus [10]): 179.5 ng/L
Activity (Mus musculus [11]): 6.4 nmol/mL
Activity (Mus musculus [12]): 9.9 nmol/mL
Activity (Mus musculus [13]): 6 U/ml
Activity (Mus musculus [14]): 3.8 U/ml
Activity (Mus musculus [15]): 78.1 U/ml
Activity (Mus musculus [16]): 76.3 U/ml
inhibition (Mus musculus [17]): Active

CCCCOc1cc(OC)ccc1C(C)=O
IC50 [1]: 15.6 mM
IC50 [2]: 43.3 mM
IC50 [3]: 57.2 mM
IC50 [4]: 36.3 mM

CCCCCCCCOc1cc(OC)ccc1C(C)=O
IC50 [1]: 21.2 mM
IC50 [2]: 40 mM
IC50 [3]: 69.4 mM
IC50 [4]: 38.3 mM

CCCCCCCCCCCCOc1cc(OC)ccc1C(C)=O
IC50 [1]: 28.5 mM
IC50 [2]: 37.4 mM
IC50 [3]: 65.6 mM
IC50 [4]: 40.7 mM

COc1ccc(C(C)=O)c(O)c1 [PAEONOL]
Activity (Mus musculus [6]): 61.1 ng/L
IC50 [1]: 5.8 mM
IC50 [2]: 42.8 mM
IC50 [3]: 0.2 mM
IC50 [4]: 16 mM
inhibition (Mus musculus [7]): Active
Activity (Mus musculus [8]): 66.2 ng/L
Activity (Mus musculus [9]): 137.1 ng/L
Activity (Mus musculus [10]): 155.5 ng/L
Activity (Mus musculus [11]): 7.9 nmol/mL
Activity (Mus musculus [12]): 8.9 nmol/mL
Activity (Mus musculus [13]): 4.1 U/ml
Activity (Mus musculus [14]): 4.6 U/ml
Activity (Mus musculus [15]): 68.1 U/ml
Activity (Mus musculus [16]): 62.5 U/ml
solubility [5]: Soluble
inhibition (Mus musculus [17]): Active

CCCCCCCCCCCCCCOc1cc(OC)c(Br)cc1C(C)=O
IC50 [1]: 6.8 mM
IC50 [2]: 16.1 mM
IC50 [3]: 13.2 mM
IC50 [4]: 8.7 mM

Cc1ccc(-c2cc(C(F)(F)F)nn2-c2ccc(S(N)(=O)=O)cc2)cc1 [CELECOXIB]
Activity (Mus musculus [18]): 61.6 ng/L
Activity (Mus musculus [19]): 135.3 ng/L
Activity (Mus musculus [20]): 7.3 nmol/mL
Activity (Mus musculus [21]): 6.3 U/ml
Activity (Mus musculus [22]): 78 U/ml
inhibition (Mus musculus [23]): Active

CCCCCCCCCCCCCCCCOc1cc(OC)c(Br)cc1C(C)=O
Activity (Mus musculus [6]): 64.7 ng/L
IC50 [1]: 1.8 mM
IC50 [2]: 6.5 mM
IC50 [3]: 0.1 mM
IC50 [4]: 4.6 mM
inhibition in vivo at 100 mg/kg/day (Mus musculus [7]): 45%
Activity (Mus musculus [8]): 63.9 ng/L
Activity (Mus musculus [9]): 150.1 ng/L
Activity (Mus musculus [10]): 189.3 ng/L
Activity (Mus musculus [11]): 5.8 nmol/mL
Activity (Mus musculus [12]): 7.5 nmol/mL
Activity (Mus musculus [13]): 11.6 U/ml
Activity (Mus musculus [14]): 6.5 U/ml
Activity (Mus musculus [15]): 76.2 U/ml
Activity (Mus musculus [16]): 73.9 U/ml
inhibition (Mus musculus [17]): Active

CCCCCCCCCCCCCCCCOc1cc(OC)ccc1C(C)=O
Activity (Mus musculus [6]): 64.4 ng/L
IC50 [1]: 39.4 mM
IC50 [2]: 39.4 mM
IC50 [3]: 61.5 mM
IC50 [4]: 36.3 mM
inhibition in vivo at 100 mg/kg/day (Mus musculus [7]): 65%
inhibition (Mus musculus [24]): Active
Activity (Mus musculus [8]): 65.2 ng/L
Activity (Mus musculus [9]): 159.4 ng/L
Activity (Mus musculus [10]): 182.2 ng/L
Activity (Mus musculus [11]): 8.8 nmol/mL
Activity (Mus musculus [12]): 9.7 nmol/mL
Activity (Mus musculus [13]): 16.9 U/ml
Activity (Mus musculus [14]): 11.1 U/ml
Activity (Mus musculus [15]): 80.7 U/ml
Activity (Mus musculus [16]): 72.1 U/ml
inhibition (Mus musculus [17]): Active

CCCCCCCCOc1cc(OC)c(Br)cc1C(C)=O
IC50 [1]: 30.9 mM
IC50 [2]: 39 mM
IC50 [3]: 38.1 mM
IC50 [4]: 32 mM

CCCCCCOc1cc(OC)ccc1C(C)=O
IC50 [1]: 18 mM
IC50 [2]: 42.6 mM
IC50 [3]: 84.4 mM
IC50 [4]: 42.1 mM

CCCCCCCCCCCCCCOc1cc(OC)ccc1C(C)=O
IC50 [1]: 35.9 mM
IC50 [2]: 43.6 mM
IC50 [3]: 57 mM
IC50 [4]: 38 mM

CCCCCCCCCCCCOc1cc(OC)c(Br)cc1C(C)=O
IC50 [1]: 10.6 mM
IC50 [2]: 29.5 mM
IC50 [3]: 23.1 mM
IC50 [4]: 32.7 mM

CCOc1cc(OC)c(Br)cc1C(C)=O
IC50 [1]: 37.9 mM
IC50 [2]: 46.8 mM
IC50 [3]: 57.7 mM
IC50 [4]: 36 mM
solubility [5]: Soluble

From ChEMBL document CHEMBL3862014, “Synthesis and anti-inflammatory activity of paeonol analogues in the murine model of complete Freund's adjuvant induced arthritis” (Bioorg Med Chem Lett, 2016)
